Measurements: ChEMBL document CHEMBL4732029, “Synthesis and evaluation of bis(imino)anthracene derivatives as G-quadruplex ligands” (RSC Med Chem, 2021)

Tests used:
Assay type in all cases: functional, cell-based
HeLa [1] = assay: Cytotoxicity against human HeLa cells assessed as reduction in cell viability incubated for 24 hrs by presto blue assay
Procedure, shortened: (§1)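 HeLa cells (ATCC CCL-2) were exposed to each compound at 100, 30, 10 and 1 µM for 24 h. Viability was read by PrestoBlue absorbance and normalized to a DMSO negative control; doxorubicin served as positive control. Data are mean and SEM. IC50 came from the percentage viability plotted against log concentration, with R squared reported.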

HeLa [2] = assay: Cytotoxicity against human HeLa cells; procedure, shortened: as §1
HeLa [3] = assay: Cytotoxicity against human HeLa cells assessed as reduction in cell viability incubated for 24 hrs by MTT assay

SMILES | IC50 (HeLa [1]) | IC50 (HeLa [2]) | also measured
Cc1cnc(/N=C/c2c3ccccc3c(/C=N/c3ncc(C)s3)c3ccccc23)s1 | 20.5 µM |  | 
C(=N\CCc1c[nH]c2ccccc12)/c1c2ccccc2c(/C=N/CCc2c[nH]c3ccccc23)c2ccccc12 | 30.6 µM |  | 
COc1cccc2c1C(=O)c1c(O)c3c(c(O)c1C2=O)C[C@@](O)(C(=O)CO)C[C@@H]3O[C@H]1C[C@H](N)[C@H](O)[C@H](C)O1 [DOXORUBICIN] |  | 0.374 µM | 
CN(C)c1ccc(Nc2c3ccc(NC(=O)CCN4CCCC4)cc3nc3cc(NC(=O)CCN4CCCC4)ccc23)cc1 |  |  | IC50 (HeLa [3]): 5.25 µM
C(=N\Cc1ccc2c(c1)OCO2)/c1c2ccccc2c(/C=N/Cc2ccc3c(c2)OCO3)c2ccccc12 | 18 µM |  | 
CN(C)CCNC(=O)c1cccn2c(=O)c3cc4ccccc4cc3nc12 |  | 0.46 µM | 
CN1CCC[C@H]1CCNC(=O)c1cn2c3c(c(N4CCC(c5cnccn5)C4)c(F)cc3c1=O)Oc1cc3ccccc3cc1-2 (stereo partly specified) [QUARFLOXIN] |  | 4.44 µM | 
Cc1cnc(CNC(=O)c2c(=O)c3ccc(N4CCCN(C)CC4)nc3n3c2sc2ccccc23)cn1 [CX-5461] |  | 6.89 µM | 
C(=N\CCN1CCCCC1)/c1c2ccccc2c(/C=N/CCN2CCCCC2)c2ccccc12 | 23.8 µM |  | 
Cc1cc2c3c([n+](C)c4ccc(F)cc4c3c1)-c1cc(F)ccc1N2C |  | 0.2 µM | 
COc1cccc2c1C(=O)c1c(O)c3c(c(O)c1C2=O)C[C@@](O)(C(=O)CO)C[C@@H]3O[C@H]1C[C@H](N2CCO[C@H](OC)C2)[C@H](O)[C@H](C)O1 [NEMORUBICIN] |  | 0.08 µM | 
